Data from ChEMBL document CHEMBL4152308, “Synthesis and biological evaluation of novel 2-oxo-1,2-dihydroquinoline-4-carboxamide derivatives for the treatment of esophageal squamous cell carcinoma” (Eur J Med Chem, 2018).
Calls of active or inactive are those of the source. The calls are words filed in the database; no cut-off is given here.

Key:
MIA PaCa-2 [1] = assay: Inhibition of autophagy in human MIAPaCa2 cells assessed as decrease in bafilomycin-induced LC3B level at 1 to 10 uM after 24 hrs by Western blot analysis; type: functional, cell-based
In short: (§1)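 Cells treated 24 h at indicated concentrations, with bafilomycin for induced-LC3B readouts. Lysis in RIPA with protease inhibitors, BCA protein assay, samples heated 5 min at 100 °C. Equal protein run on 15% SDS-PAGE, transferred to PVDF. Anti-LC3B primary overnight at 4 °C, GAPDH as loading control, anti-rabbit secondary, TBST washes.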

KYSE-410 [2] = assay: Cell cycle arrest in human KYSE410 cells assessed as accumulation at G1 phase at 5 uM after 24 to 48 hrs by propidium iodide staining based flow cytometry (reference value: 65.4%); type: functional
OVCAR-8 = assay: Antiproliferative activity against human OVCAR8 cells after 72 hrs by MTT assay; type: functional, cell-based; settings: OVCAR-8, 72 h
In short: (§2)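 Cells grown as monolayers at 37 °C, 5% CO2, mycoplasma-checked, in exponential phase. Cells seeded in 96-well plates, 24 h attachment, then compound added for 72 h. MTT 0.3 mg/mL for 3 h at 37 °C, DMSO solubilization, absorbance at 570 nm. Inhibition = (1 − A/C) × 100%. IC50 from log(concentration) vs % inhibition plot; triplicate wells, SD from ≥3 independent experiments.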

KYSE-410 [3] = assay: Antiproliferative activity against human KYSE410 cells after 72 hrs by MTT assay; type: functional, cell-based; settings: KYSE-410, 72 h; in short: as §2
KYSE-410 [4] = assay: Cell cycle arrest in human KYSE410 cells assessed as accumulation at G1 phase at 1 uM after 24 to 48 hrs by propidium iodide staining based flow cytometry (reference value: 65.4%); type: functional
KYSE-410 [5] = assay: Cell cycle arrest in human KYSE410 cells assessed as accumulation at G2 phase at 5 uM after 24 to 48 hrs by propidium iodide staining based flow cytometry (reference value: 12.2%); type: functional
KYSE-70 cell line [6] = assay: Inhibition of colony formation in human KYSE-70 cells at >3 uM after 7 days by crystal violet staining based assay; type: functional, cell-based
In short: (§3)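 Seeding at 250 cells/well in 96-well plates, attached 24 h, then serial compound dilutions added at 37 °C. Culture continued 7 days until colonies formed. Colonies washed, stained with 2% crystal violet for 1 h, then rinsed thoroughly with water.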

KYSE-410 [7] = assay: Inhibition of autophagy in human KYSE410 cells assessed as decrease in bafilomycin-induced LC3B level at 1 to 10 uM after 24 hrs by Western blot analysis; type: functional, cell-based; in short: as §1
KYSE-410 [8] = assay: Cell cycle arrest in human KYSE410 cells assessed as accumulation at S phase at 5 uM after 24 to 48 hrs by propidium iodide staining based flow cytometry (reference value: 22.3%); type: functional
KYSE-70 cell line [9] = assay: Antiproliferative activity against human KYSE-70 cells after 72 hrs by MTT assay; type: functional, cell-based; settings: KYSE-70, 72 h; in short: as §2
KYSE-410 [10] = assay: Inhibition of autophagy in human KYSE410 cells assessed as decrease in bafilomycin-induced LC3B level at 10 uM treated at 1 hr post proteasome inhibitor MG132 treatment measured after 24 hrs by Western blot analysis; type: functional, cell-based
In short: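 KYSE410 cells pretreated 1 h with 10 µM MG132 (proteasome inhibitor), then compound at 10 µM for 24 h. Lysis in RIPA with protease inhibitors, BCA quantification, equal protein on 15% SDS-PAGE, PVDF transfer. Anti-LC3B overnight at 4 °C, anti-rabbit secondary, GAPDH as loading reference.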

KYSE-410 [11] = assay: Cell cycle arrest in human KYSE410 cells assessed as accumulation at S phase at 1 uM after 24 to 48 hrs by propidium iodide staining based flow cytometry (reference value: 22.3%); type: functional
SK-OV-3 = assay: Antiproliferative activity against human SKOV3 cells after 72 hrs by MTT assay; type: functional, cell-based; settings: SK-OV-3, 72 h; in short: as §2
KYSE-410 [12] = assay: Inhibition of autophagy in human KYSE410 cells assessed as decrease in bafilomycin-induced LC3B level after 24 hrs by Western blot analysis; type: functional, cell-based; in short: as §1
MIA PaCa-2 [13] = assay: Antiproliferative activity against human MIAPaCa2 cells after 72 hrs by MTT assay; type: functional, cell-based; settings: MIA PaCa-2, 72 h; in short: as §2
KYSE-410 [14] = assay: Inhibition of colony formation in human KYSE410 cells at >3 uM after 7 days by crystal violet staining based assay; type: functional, cell-based; in short: as §3
KYSE-410 [15] = assay: Cell cycle arrest in human KYSE410 cells assessed as accumulation at G2 phase at 1 uM after 24 to 48 hrs by propidium iodide staining based flow cytometry (reference value: 12.2%); type: functional

**Q.** `O=C(Nc1cc(F)cc(F)c1)c1cc(=O)[nH]c2cc(Br)ccc12` was tested. Which inhibition (MIA PaCa-2 [1]) did it give?
**A.** Active

**Q.** And the Activity (KYSE-410 [2])?
**A.** 57.2%

**Q.** And the IC50 (OVCAR-8)?
**A.** 12.1 µM

**Q.** What about the IC50 (KYSE-410 [3]) of the same compound?
**A.** 11.2 µM

**Q.** And the Activity (KYSE-410 [4])?
**A.** 64.2%

**Q.** And the Activity (KYSE-410 [5])?
**A.** 19.8%

**Q.** And the inhibition (KYSE-70 cell line [6])?
**A.** Active

**Q.** What about the inhibition (KYSE-410 [7]) of the same compound?
**A.** Active

**Q.** And the Activity (KYSE-410 [8])?
**A.** 23%

**Q.** And the IC50 (KYSE-70 cell line [9])?
**A.** 10.7 µM

**Q.** And the inhibition (KYSE-410 [10])?
**A.** inactive

**Q.** And the Activity (KYSE-410 [11])?
**A.** 21.2%

**Q.** And the IC50 (SK-OV-3)?
**A.** 10.8 µM

**Q.** What about the inhibition (KYSE-410 [12]) of the same compound?
**A.** Dose-dependent effect

**Q.** What about the IC50 (MIA PaCa-2 [13]) of the same compound?
**A.** 7.8 µM

**Q.** What about the inhibition (KYSE-410 [14]) of the same compound?
**A.** Active

**Q.** What about the Activity (KYSE-410 [15]) of the same compound?
**A.** 14.6%
